Source: PubChem BioAssay
Yeast growth inh: yeast BB579 growth reduction in restrictive medium; S. cerevisiae BB579 growth, OD615, 48 h; inhibition, % at 10 µM; 140,000 tested, 0.51% active;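 active = inhibition above a set limit, 3 SD over the mean compound inhibition, cut at about 44% in these data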
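System: Saccharomyces cerevisiae DeaD strain BB579, replicative lifespan model yeast. Buffer or medium: restrictive glucose-based CSMM-D medium. Doses: one dose, 10 µM compound with 0.25% DMSO. Timing: 4 h preincubation and 48 h exposure at 30 °C. Detection: turbidity as optical density at 615 nm. Benchmarks: amphotericin B 10 µg/mL, positive.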
RAM network inh: blocks the yeast RAM network; S. cerevisiae dse1pr::URA3 reporter, 5-FOA growth OD615, 2 d; analog-sensitive cbk1-as2 kinase mutant strain; inhibition, % at 50 µM; 190,000 tested, 1.8% active;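 active = inhibition above a set limit, 3 SD over mean compound inhibition, cut at about 8.4% in these data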;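 note: inhibition rescues growth on 5-FOA so higher OD means more RAM inhibition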
Yeast lifespan up: extends the lifespan of yeast | inhibition of the nicotinamide effect, % at 10 µM | 130,000 tested, 0.68% active | S. cerevisiae growth with nicotinamide, OD615; deaD strain in restrictive glucose medium | AID 775;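 active = inhibition above a set limit, placed 3 SD over the median of all compounds, cut at about 26% in these data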
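Test system: DeaD-strain S. cerevisiae / Buffer or medium: restrictive glucose medium / Also added: nicotinamide 1.5 mM / Doses: one concentration, 10 µM, DMSO 0.25% / Schedule: 48 h at 30 °C / Signal: OD615 measurement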
Hits are given with their value. In the library only some 2.6% were active in any assay of this set; here they are far more common.

For Cc1ccc(C2(c3noc(CN(C)Cc4cccnc4)n3)CCCC2)cc1 the results were RAM network inh inactive.
CNC(=O)NC(=O)COC(=O)/C=C/c1cccc(Br)c1 was read as RAM network inh inactive.
`O=C(OCn1ncc(Br)c(Br)c1=O)c1ccccc1Cl` gave Yeast growth inh 73, RAM network inh inactive and Yeast lifespan up inactive.
`Cn1cc(C=O)c2ccccc21` gave RAM network inh inactive.
`COc1ccc(C2CC(c3ccccc3)=NN2c2ccc(S(N)(=O)=O)cc2)cc1` (stereo unspecified) gave RAM network inh 9.3.
`COc1ccc2c(c1)c1nnc(SC)nc1n2C` gave Yeast growth inh 90.1, RAM network inh inactive and Yeast lifespan up inactive.
Screening CC(NC(=O)Nc1ccccc1)C(c1cccs1)N1CCOCC1 (stereo unspecified) returned Yeast growth inh inactive, RAM network inh inactive and Yeast lifespan up inactive.
`O=C(O)CCCN=Cc1c(O)c2ccccc2oc1=O` gave RAM network inh inactive.
Screening C=CCn1c(CCCOc2ccc(Cl)cc2Cl)nnc1SCC(=O)Nc1nccs1 returned Yeast growth inh inactive, RAM network inh 8.9 and Yeast lifespan up inactive.
CCOC(=O)N1CCC(N2C(=O)c3ccccc3C2Nc2ccc(S(=O)(=O)N3CCOCC3)cc2)CC1 (stereo unspecified) was read as RAM network inh inactive.
For Cc1ccc(NC(=O)CN(C)C(=O)CCC(=O)c2cccs2)cc1 the results were Yeast growth inh inactive, RAM network inh inactive and Yeast lifespan up inactive.
For O=c1c2cc3c(cc2[nH]c(=S)n1C1CCN(Cc2ccccc2)CC1)OCO3 the results were RAM network inh inactive.
`O=c1/c(=C/c2cccc3ccccc23)sc2ncnn12` gave Yeast growth inh inactive, RAM network inh inactive and Yeast lifespan up 29.
CCOc1ccc2[nH]c(=O)c(CN(Cc3ccccc3)C(=O)N3CCCC3)cc2c1 was read as Yeast growth inh inactive, RAM network inh inactive and Yeast lifespan up inactive.
For CCOC(=O)C1=C(C)Nc2ccccc2N=C1NC(=O)c1ccc(Cl)c(S(=O)(=O)N2CCCC2)c1 the results were RAM network inh 8.7.
For CCOc1ccc(C(=O)Nc2ccccc2-c2ccccc2)cc1Cl the results were Yeast growth inh inactive, RAM network inh inactive and Yeast lifespan up inactive.
`CCCOc1ccc(-c2c(C(=O)N/N=C/c3ccc(OC)cc3)nnn2-c2nonc2N)cc1` gave Yeast growth inh inactive, RAM network inh inactive and Yeast lifespan up inactive.
Screening CCOC(=O)c1ccc(NC(=O)CSc2nnc(-c3cccs3)n2CC)cc1 returned Yeast growth inh inactive, RAM network inh inactive and Yeast lifespan up inactive.
Screening COc1ccc(C2CC(=O)c3sc(NC(C)=O)nc3C2)cc1 (stereo unspecified) returned Yeast growth inh inactive, RAM network inh inactive and Yeast lifespan up inactive.
CCOC(=O)c1cc(-c2ccccc2)sc1NC(=O)C(C)N1C(=O)c2ccccc2C1=O (stereo unspecified) was read as Yeast growth inh inactive, RAM network inh inactive and Yeast lifespan up inactive.
Screening CCOc1ccc(NC(=O)COC(=O)C2(C)CC2(Cl)Cl)c([N+](=O)[O-])c1 (stereo unspecified) returned RAM network inh 9.1.
For CCOc1ccc(C2=NNC(c3cccs3)=Nc3ccc(OCC)cc32)cc1 the results were Yeast growth inh inactive, RAM network inh inactive and Yeast lifespan up 47.1.
COc1ccc(-c2nc(C#N)c(NCc3ccc(F)cc3)o2)cc1OC was read as Yeast growth inh inactive, RAM network inh 8.9 and Yeast lifespan up inactive.
Screening CCC(=O)N1CCc2cc(S(=O)(=O)NC(Cc3ccccc3)C(=O)NC3CCCCC3C)ccc21 (stereo unspecified) returned Yeast growth inh inactive, RAM network inh inactive and Yeast lifespan up inactive.
O=C(O)c1cccc(Nc2nc(Nc3ccccc3)nc(N3CCCC3)n2)c1 was read as RAM network inh inactive.
For COc1cc(OC)c(S(=O)(=O)Nc2ccc(C)cn2)cc1NC(C)=O the results were Yeast growth inh inactive, RAM network inh inactive and Yeast lifespan up inactive.
For COc1ccc(CN2CCN(CCCCOc3ccc(Cl)cc3)CC2)c(OC)c1OC the results were RAM network inh inactive.
Screening O=C(NCCc1ccccc1)c1cc2sccc2n1Cc1ccccc1 returned Yeast growth inh inactive, RAM network inh inactive and Yeast lifespan up inactive.
Screening CC1(C)CC(=O)C2=C(C1)OC1OC(=O)CC21C (stereo unspecified) returned RAM network inh inactive.
COc1ccccc1Nc1nc(N)nc(-c2oc3ccccc3c2C)n1 was read as Yeast growth inh inactive, RAM network inh 9.8 and Yeast lifespan up inactive.
`Cc1ccc(N2C(=O)N(CC(=O)N3CCOCC3)C(=O)C2C)cc1` (stereo unspecified) gave RAM network inh inactive.
COc1cccc(C(=O)NN/C(C)=C/C(=O)C(F)(F)C(F)(F)C(F)(F)F)c1 was read as Yeast growth inh inactive, RAM network inh inactive and Yeast lifespan up inactive.
Cc1cc(C(C)(C)C)cc(S(=O)(=O)Nc2ccc(O)c(C(=O)O)c2)c1C was read as Yeast growth inh inactive, RAM network inh inactive and Yeast lifespan up inactive.
Screening C=CCOc1ccc(C2N3CC4(CC)CN2CC(CC)(C3)C4=O)cc1 (stereo unspecified) returned Yeast growth inh inactive, RAM network inh inactive and Yeast lifespan up inactive.
`Cc1ccc(-c2cc(-c3ccccc3)c3c(N)c(S(C)(=O)=O)sc3n2)cc1` gave Yeast growth inh inactive, RAM network inh inactive and Yeast lifespan up inactive.
Screening Cc1cc([N+](=O)[O-])ccc1NCc1ccc2ccccc2c1 returned Yeast growth inh inactive, RAM network inh 9.8 and Yeast lifespan up inactive.
`CCSc1nc2ccccc2n1C(=O)/C=C/c1ccc(OC)c(OC)c1` gave Yeast growth inh inactive, RAM network inh 10 and Yeast lifespan up inactive.
COc1ccc(C2CC23N=C(c2ccccc2)OC3=O)cc1 (stereo unspecified) was read as Yeast growth inh inactive, RAM network inh inactive and Yeast lifespan up 45.
Screening COC(=O)c1ccc(CSc2nc3ccccc3c(=O)n2Cc2ccco2)o1 returned Yeast growth inh inactive, RAM network inh 9.7 and Yeast lifespan up inactive.
`COc1ccccc1NS(=O)(=O)c1cccc(C(=O)N/N=C2\CC(=O)CC(C)(C)C2)c1` gave Yeast growth inh inactive, RAM network inh inactive and Yeast lifespan up inactive.
`O=C(/C=C/c1ccccc1)CC(O)(c1ccccc1)C(F)(F)F` (stereo unspecified) gave Yeast growth inh inactive, RAM network inh inactive and Yeast lifespan up 34.9.
`CCOC(=O)C(C(=O)OCC)c1cc(Br)c2noc3c2c1C(=O)c1ccccc1-3` gave Yeast growth inh inactive, RAM network inh inactive and Yeast lifespan up 46.2.
Screening O=[N+]([O-])c1c(C(Cl)Cl)nn(-c2ccccc2)c1N1CCCC1 returned Yeast growth inh inactive, RAM network inh inactive and Yeast lifespan up 45.2.
For CC(NC(=O)CNC(=O)C1O[C@@H]2OC(C)(C)O[C@@H]2[C@H]2OC(C)(C)O[C@@H]12)C(=O)O (stereo partly specified) the results were RAM network inh inactive.
`O=C(c1c(O)c2ccccc2oc1=O)C1CCCCC1` gave Yeast growth inh inactive, RAM network inh inactive and Yeast lifespan up 28.7.
